According to ChEMBL document CHEMBL1144224, “Molecular design to enhance the penetration into the retina via ocular instillation” (Bioorg Med Chem Lett, 2008):

Experiments:
[1] = Octanol-water partition coefficient, log P of the compound; format: physicochemical
Outline: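 Log P measured as the partition coefficient between n-octanol and water.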

[2] = AUC (0 to 4 hrs) in Japanese white rabbit retina after ocular instillation of 1% suspension; format: ADME, tissue-based, Oryctolagus cuniculus; set-up: time < 4 hr; conditions: topical or ocular
Outline: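 Rabbit eyes given topical drops of 1% suspension or solution. Retinal drug levels measured over 0–4 h, with n = 3-4 eyes per time point. AUC0–4h is calculated from the mean level-time curve.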

[3] = AUC (0 to 4 hrs) in Japanese white rabbit aqueous humor after ocular instillation of 1% suspension; format: ADME, Oryctolagus cuniculus; set-up: time < 4 hr; conditions: topical or ocular
Outline: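 Rabbit eyes given topical drops of 1% suspension or solution. Aqueous humor drug levels measured over 0–4 h, with n = 3-4 eyes per time point. AUC0–4h is calculated from the mean level-time curve.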

[4] = Plasma AUC (0 to 4 hrs) in cynomolgus monkey at 10 mg/kg, po; format: ADME, organism-based, Macaca fascicularis; set-up: time < 4 hr, dose 10 mg/kg, route oral
Outline: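 Cynomolgus monkeys dosed orally at 10 mg/kg as a 0.2% suspension or solution in 0.5% carboxymethyl cellulose. Plasma drug levels followed over 0–4 h (n = 3-6), and AUC0–4h is derived from the plasma level-time curve.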

[5] = Drug concentration in rat retina at 10 mg/kg, po at Tmax time; format: ADME, organism-based; set-up: dose 10 mg/kg, route oral; conditions: in vivo, read-out: Drug uptake
[6] = Drug concentration in rat retina at 10 mg/kg, po after 4 hrs; format: ADME, organism-based; set-up: dose 10 mg/kg, route oral; conditions: read-out: Drug uptake

| logP [1] | AUC(0-t) at 4 h [2] | AUC(0-t) at 4 h [3] | AUC(0-t) at 4 h [4] | concentration [5] | concentration at 4 h [6] | Structure (SMILES) |
| --- | --- | --- | --- | --- | --- | --- |
| 0.91 | 2.37 µM·h | 1.55 µM·h | 2.43 µM·h | 400 nM | 200 nM | COCCOCCOC(=O)N[C@@H](CC(C)C)C(=O)N[C@@H](Cc1ccccc1)C(=O)C(=O)NC1CC1 |
| 1 | 1.32 µM·h | 1.9 µM·h | 1.88 µM·h | – | – | COCCOC(=O)N[C@@H](CC(C)C)C(=O)N[C@@H](Cc1ccccc1)C(=O)C(=O)NC1CC1 |
| 0.7 | 7.12 µM·h | 5.89 µM·h | 1.61 µM·h | – | – | COCCOCCOCCOCCOC(=O)N[C@@H](CC(C)C)C(=O)N[C@@H](Cc1ccccc1)C(=O)C(=O)NC1CC1 |
| 0.93 | 13.1 µM·h | 7.88 µM·h | 1.6 µM·h | – | – | COCCOCCOCCOC(=O)N[C@@H](CC(C)C)C(=O)N[C@@H](Cc1ccccc1)C(=O)C(=O)NC1CC1 |
| 0.72 | 2.99 µM·h | 1.96 µM·h | – | – | – | COCCOCCOCCOCCOCCOC(=O)N[C@@H](CC(C)C)C(=O)N[C@@H](Cc1ccccc1)C(=O)C(=O)NC1CC1 |
